The record followed here is ChEMBL document CHEMBL2396539, “Asymmetric synthesis of the four diastereoisomers of a novel non-steroidal farnesoid X receptor (FXR) agonist: role of the chirality on the biological activity” (Bioorg Med Chem, 2013).

For one test, the target named is T1, Bile acid receptor (Homo sapiens, UniProt Q96RI1).
T1 sequence (Q96RI1 whole entry): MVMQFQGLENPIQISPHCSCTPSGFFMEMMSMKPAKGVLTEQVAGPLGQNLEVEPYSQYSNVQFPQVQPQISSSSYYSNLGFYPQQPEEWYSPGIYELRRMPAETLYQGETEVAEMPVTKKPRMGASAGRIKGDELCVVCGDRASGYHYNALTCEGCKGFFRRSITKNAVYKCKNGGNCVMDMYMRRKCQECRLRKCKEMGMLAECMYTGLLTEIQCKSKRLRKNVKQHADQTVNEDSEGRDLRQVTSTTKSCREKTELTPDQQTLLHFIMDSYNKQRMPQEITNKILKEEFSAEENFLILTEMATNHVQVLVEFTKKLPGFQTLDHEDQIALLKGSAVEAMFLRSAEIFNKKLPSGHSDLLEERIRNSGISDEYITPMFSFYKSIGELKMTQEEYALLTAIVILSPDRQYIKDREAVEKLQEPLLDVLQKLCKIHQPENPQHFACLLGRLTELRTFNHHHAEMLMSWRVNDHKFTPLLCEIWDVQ
The test can be described thus: Agonist activity at GST-tagged human FXR LBD assessed as recruitment of biotinylated SRC-1 peptide after 30 mins by AlphaScreen assay. Summed up: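 Human FXR ligand-binding domain fused to GST was incubated with the ligand at increasing concentrations together with biotinylated SRC-1 peptide. Ligand-dependent recruitment of the coactivator peptide was read out by AlphaScreen. Where tested, compounds were single diastereoisomers or a mixture of syn- and anti-couples.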

In test [1] the target is T2, Bile acid receptor (Homo sapiens) (UniProt Q96RI1).
T2 sequence (whole entry): T1 sequence (Q96RI1 whole entry)
Description: Agonist activity at GST-tagged human FXR LBD assessed as recruitment of biotinylated SRC-1 peptide after 30 mins by AlphaScreen assay relative to CDCA.

Take `Cc1ccccc1-n1nc(C)c2c1NC(=O)[C@H](C)S[C@@H]2c1ccc(Oc2ccccc2)cc1` [listing 1 of 2 here]: the EC50 on Bile acid receptor was 1.4 µM.

For the compound `Cc1ccccc1-n1nc(C)c2c1NC(=O)[C@@H](C)S[C@@H]2c1ccc(Oc2ccccc2)cc1`, at Bile acid receptor, the EC50 is more than 150 µM. On to `Cc1ccccc1-n1nc(C)c2c1NC(=O)[C@@H](C)S[C@H]2c1ccc(Oc2ccccc2)cc1`, for which the EC50 at Bile acid receptor is more than 150 µM.

Regarding `Cc1ccccc1-n1nc(C)c2c1NC(=O)[C@H](C)S[C@H]2c1ccc(Oc2ccccc2)cc1`, on Bile acid receptor, the EC50 was more than 150 µM. As to `Cc1ccccc1-n1nc(C)c2c1NC(=O)[C@H](C)S[C@@H]2c1ccc(Oc2ccccc2)cc1` [listing 2 of 2 here], the Efficacy in test [1] was found to be 130%. Take `CCC1SC(c2ccc(Oc3ccccc3)cc2)c2c(C)nn(-c3ccccc3C)c2NC1=O` (mixture of isomers): the Efficacy in test [1] was 35%. In addition, the EC50 at Bile acid receptor came to 3 µM. As for `Cc1ccccc1-n1nc(C)c2c1NC(=O)[C@H](C)S[C@@H]2c1ccc(Oc2ccccc2)cc1` (racemic) [listing 1 of 2 here], the EC50 at Bile acid receptor is 3 µM.

Consider `Cc1ccccc1-n1ncc2c1NC(=O)[C@H](C)S[C@@H]2c1ccc(Oc2ccccc2)cc1` (racemic), for which the EC50 on Bile acid receptor is more than 150 µM.

Regarding `CCc1nn(-c2ccccc2C)c2c1[C@@H](c1ccc(Oc3ccccc3)cc1)S[C@@H](C)C(=O)N2` (racemic), the Efficacy in test [1] was 140%. At Bile acid receptor, the EC50 is 2 µM. In the case of `Cc1ccccc1-n1nc(C)c2c1NC(=O)CS[C@H]2c1ccc(Oc2ccccc2)cc1` (racemic), the Efficacy in test [1] turned out to be 8%. Further, on Bile acid receptor, the EC50 stood at 14 µM.

With `CCC[C@@H]1S[C@H](c2ccc(Oc3ccccc3)cc2)c2c(C)nn(-c3ccccc3C)c2NC1=O` (racemic), the EC50 on Bile acid receptor was more than 150 µM. Regarding `Cc1ccccc1-n1nc(C)c2c1NC(=O)[C@H](C)S[C@@H]2c1ccc(Oc2ccccc2)cc1` (racemic) [listing 2 of 2 here], in test [1], the Efficacy amounted to 150%.
